In PMC7970147 (Heliyon, 2021):
pKd: −log10 of the molar value.

Columns and labels:
DsOBP69a = target: T1, DsOBP69a (Drosophila suzukii, UniProt A0AB39ZGK5); assay: Fluorescence competition binding assay with bis-ANS, recombinant DsOBP69a; settings: for binding to DsOBP69a (in words): fluorescence competition binding assay
T1 sequence (A0AB39ZGK5 25-148): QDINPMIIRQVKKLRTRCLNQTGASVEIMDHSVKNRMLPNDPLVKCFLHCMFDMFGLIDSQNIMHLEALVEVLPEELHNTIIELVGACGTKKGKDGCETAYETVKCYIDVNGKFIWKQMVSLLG
Outline: (§1)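 Recombinant D. suzukii OBP expressed in E. coli BL21(DE3) (pET-30a), recovered from inclusion bodies in 8 M urea, Ni-NTA purified, refolded and dialysed into 50 mM Tris-HCl pH 7.4. Protein (2 μmol L−1 final) plus bis-ANS was titrated with ligand (1 mmol L−1 methanol stock). Excitation was 295 nm, with a 300–550 nm scan. Ki = IC50/(1+[bis-ANS]/Kbis-ANS), with Kbis-ANS from a Scatchard plot.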

OBP28a = settings: ref Gonzalez et al., 2019; cited from earlier work
DsOBP76a = target: T2, DsOBP76a (Drosophila suzukii, UniProt A0AB39ZCT4); assay: Fluorescence competition binding assay with bis-ANS, recombinant DsOBP76a; settings: for binding to DsOBP76a (in words): fluorescence competition binding assay
T2 sequence (A0AB39ZCT4 30-153): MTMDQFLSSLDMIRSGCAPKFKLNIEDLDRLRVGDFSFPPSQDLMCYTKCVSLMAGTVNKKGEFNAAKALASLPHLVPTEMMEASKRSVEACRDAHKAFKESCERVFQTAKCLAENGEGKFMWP
Outline: as §1

DsOBP59h = settings: ref Li et al., 2019; cited from earlier work
DmOBP69a = settings: ref Bentzur et al., 2018; cited from earlier work
DmOBP76a = settings: ref Billeter and Levine, 2015; cited from earlier work

Structure (SMILES)	pKd (DsOBP69a)	pKd (DsOBP76a)	affinity with DsOBP59h proteins (in words) (DsOBP59h)	binding to DsOBP69a (in words) (DsOBP69a)	binding to DsOBP76a (in words) (DsOBP76a)	further results
CC(=O)/C=C/C1=C(C)CCCC1(C)C [β-Ionone]	5.39	5.47	–	–	–	affinity with OBP28a (in words) (OBP28a): strong affinity
CCCCCC/C=C\CCCCCCCCCCCCCCC [(Z)-7-Tricosene]	4.71	–	–	–	–	–
COc1ccc2cc3[n+](cc2c1OC)CCc1cc2c(cc1-3)OCO2 [Berberine chloride]	5.14	5.12	high affinity	–	–	–
O=c1ccc2ccccc2o1 [Coumarin]	4.69	5.11	high affinity	–	–	–
CC[N+](CC)(CC(=O)Nc1c(C)cccc1C)Cc1ccccc1 [Denatonium benzoate]	–	–	not affinity	not affinity	not affinity	–
CCCCCC/C=C\CCCCCCCCCCOC(C)=O [11-cis-Vaccenyl acetate]	–	–	–	do not bind	do not bind	binding to DmOBP69a (in words) (DmOBP69a): bind; binding to DmOBP76a (in words) (DmOBP76a): bind
NC(=S)Nc1ccccc1 [N-Phenylthiourea]	–	–	not affinity	not affinity	not affinity	–
O=C1C[C@@H](c2ccc(O)cc2)Oc2cc(O)cc(O)c21 [Naringenin]	4.62	4.62	–	–	–	–
